According to ChEMBL document CHEMBL1131053, “Design, synthesis, and pharmacological evaluation of conformationally constrained analogues of N,N'-diaryl- and N-aryl-N-aralkylguanidines as potent inhibitors of neuronal Na+ channels” (J Med Chem, 1998):

Legend:
Glutamate NMDA receptor = experiment: Displacement of [3H]-MK-801 binding to N-methyl-D-aspartate glutamate receptor of rat brain membranes; format: cell membranes, Membrane
In short: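 Rat brain membrane suspension; inhibition of [3H]MK-801 binding at the NMDA receptor ion-channel site. IC50 taken from displacement curves, Ki reported. Means of at least three separate determinations ± SEM.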

Mus musculus [1] = experiment: Percent inhibition of convulsions in audiogenic DBA/2 mice at dose 20 mg/kg; format: functional
In short: (§1)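 Audiogenic DBA/2 mice of either sex, 6.5–12 g, 20–23 days old. Drug or vehicle (0.3 M mannitol, 10 mL/kg) given ip 30 min before a 12 kHz, 120 dB pure tone for 45 s or until respiratory arrest. % inhibition = (MRS control − MRS treatment)/MRS control × 100.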

Mus musculus [2] = experiment: Percent inhibition of convulsions in audiogenic DBA/2 mice at dose 10 mg/kg; format: functional; in short: as §1
[3] = target: T1, Sodium channel protein type 2 subunit alpha (Rattus norvegicus, UniProt P04775); experiment: (§2) In vitro inhibition of [14C]- guanidinium influx in Chinese hamster ovary (CHO) cells expressing rat brain sodium channel type IIA (CNaIIA-1); format: cell-based
[4] = In vitro inhibition of Calcium flux into brain synaptosomes; format: functional, subcellular, Rattus norvegicus
In short: (§3)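 45Ca2+ influx into brain synaptosomes depolarized by elevated K+, adapted from Nachsen and Blaustein. The rapid uptake component is measured, attributed to presynaptic neuronal (likely P-type) Ca2+ channels. Means of at least three determinations ± SEM unless otherwise indicated.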

[5] = target: T1, Sodium channel protein type 2 subunit alpha; experiment: as §2; format: functional, cell-based
[6] = In vitro inhibition of Calcium flux into brain synaptosomes (Values are means of at least three separate determinations); format: functional, subcellular, Rattus norvegicus; in short: as §3
Mus musculus [7] = experiment: Percent inhibition of convulsions in audiogenic DBA/2 mice at dose 2 mg/kg; format: functional; in short: as §1
Mus musculus [8] = experiment: Percent inhibition of convulsions in audiogenic DBA/2 mice at dose 4 mg/kg; format: functional; in short: as §1

T1 sequence (P04775 whole entry): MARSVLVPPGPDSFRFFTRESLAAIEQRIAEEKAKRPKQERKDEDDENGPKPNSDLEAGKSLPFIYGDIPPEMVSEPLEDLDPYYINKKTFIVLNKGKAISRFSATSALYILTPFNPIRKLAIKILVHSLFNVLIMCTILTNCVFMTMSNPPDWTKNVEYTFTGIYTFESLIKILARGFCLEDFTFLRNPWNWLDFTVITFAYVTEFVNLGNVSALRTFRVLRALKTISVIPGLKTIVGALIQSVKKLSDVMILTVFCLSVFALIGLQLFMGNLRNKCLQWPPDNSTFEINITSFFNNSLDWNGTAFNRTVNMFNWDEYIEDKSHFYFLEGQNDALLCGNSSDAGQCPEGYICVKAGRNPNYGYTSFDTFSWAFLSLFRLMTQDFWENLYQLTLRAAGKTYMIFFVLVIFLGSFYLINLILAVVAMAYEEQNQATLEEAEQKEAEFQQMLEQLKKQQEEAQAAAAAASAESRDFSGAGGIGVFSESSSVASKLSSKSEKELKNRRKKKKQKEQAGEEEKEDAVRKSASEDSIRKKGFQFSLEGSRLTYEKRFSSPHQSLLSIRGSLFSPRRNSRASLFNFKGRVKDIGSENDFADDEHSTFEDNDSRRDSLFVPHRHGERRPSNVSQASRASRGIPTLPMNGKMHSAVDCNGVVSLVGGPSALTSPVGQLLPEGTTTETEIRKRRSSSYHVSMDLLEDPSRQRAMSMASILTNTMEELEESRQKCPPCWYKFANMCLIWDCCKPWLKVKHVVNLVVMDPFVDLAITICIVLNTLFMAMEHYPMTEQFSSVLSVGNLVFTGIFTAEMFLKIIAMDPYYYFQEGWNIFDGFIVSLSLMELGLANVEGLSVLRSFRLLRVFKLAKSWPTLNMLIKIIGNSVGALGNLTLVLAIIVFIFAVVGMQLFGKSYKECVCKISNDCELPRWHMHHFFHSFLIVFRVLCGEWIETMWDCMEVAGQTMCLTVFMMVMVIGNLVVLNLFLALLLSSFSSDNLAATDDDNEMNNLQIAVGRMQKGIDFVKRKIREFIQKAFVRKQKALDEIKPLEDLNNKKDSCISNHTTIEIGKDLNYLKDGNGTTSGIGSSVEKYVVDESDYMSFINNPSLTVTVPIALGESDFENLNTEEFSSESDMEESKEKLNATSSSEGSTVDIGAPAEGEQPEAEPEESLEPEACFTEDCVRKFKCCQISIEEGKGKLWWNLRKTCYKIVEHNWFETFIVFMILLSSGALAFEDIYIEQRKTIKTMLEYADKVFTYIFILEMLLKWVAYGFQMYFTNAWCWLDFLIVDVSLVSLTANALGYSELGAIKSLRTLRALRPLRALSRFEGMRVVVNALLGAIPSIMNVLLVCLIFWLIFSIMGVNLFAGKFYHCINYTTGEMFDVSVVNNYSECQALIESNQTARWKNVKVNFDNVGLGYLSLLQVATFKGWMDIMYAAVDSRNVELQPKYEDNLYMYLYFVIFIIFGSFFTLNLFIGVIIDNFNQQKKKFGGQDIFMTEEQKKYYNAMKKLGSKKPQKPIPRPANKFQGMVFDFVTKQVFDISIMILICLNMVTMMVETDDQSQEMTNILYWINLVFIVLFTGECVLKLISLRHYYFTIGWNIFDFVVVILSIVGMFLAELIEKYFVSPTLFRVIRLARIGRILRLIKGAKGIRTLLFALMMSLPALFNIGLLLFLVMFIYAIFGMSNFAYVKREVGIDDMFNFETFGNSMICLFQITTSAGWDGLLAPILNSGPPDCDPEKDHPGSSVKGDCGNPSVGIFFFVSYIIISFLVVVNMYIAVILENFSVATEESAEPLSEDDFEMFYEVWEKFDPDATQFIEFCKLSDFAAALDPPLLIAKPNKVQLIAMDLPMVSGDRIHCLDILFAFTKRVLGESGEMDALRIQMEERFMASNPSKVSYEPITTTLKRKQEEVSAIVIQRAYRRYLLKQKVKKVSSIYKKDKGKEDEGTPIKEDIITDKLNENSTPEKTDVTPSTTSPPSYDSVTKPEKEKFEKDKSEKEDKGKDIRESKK

Ki (Glutamate NMDA receptor) [µM]	IC50 [3] [µM]	SMILES	inhibition in vivo at 20 mg/kg (Mus musculus [1]) [%]	further results
3.69	0.62	CCC(C)c1ccc(N(Cc2ccc(C(C)(C)C)cc2)C(=N)N)cc1 (configuration not stated)	81	inhibition in vivo at 10 mg/kg (Mus musculus [2]): 44%; IC50 [4]: 2.4 µM
2.49		COc1ccc(/N=C(\N)Nc2ccc3c4c(cccc24)CC3)c2ccccc12	21	IC50 [5]: 1.64 µM; IC50 [6]: 2.7 µM
4.33		CCC(C)c1ccc(NC(=N)Nc2ccc(C(C)CC)cc2)cc1 (configuration not stated)	69	
	9.95	NC1=Nc2ccccc2CN1c1ccccc1		
13.5		CCC(C)c1ccc(N2CCN(c3ccc(C(C)CC)cc3)C2=N)cc1 (configuration not stated)	58	IC50 [5]: 0.06 µM
	53	N=C(N)N(Cc1ccccc1)c1ccccc1		
35.1		CCC(C)c1ccc(N2CCCN(c3ccc(C(C)CC)cc3)C2=N)cc1 (configuration not stated)		inhibition in vivo at 2 mg/kg (Mus musculus [7]): 41%; IC50 [5]: 0.06 µM; inhibition in vivo at 10 mg/kg (Mus musculus [2]): 84%; inhibition in vivo at 4 mg/kg (Mus musculus [8]): 75%; IC50 [6]: 0.39 µM
3.84		CC(C)c1ccc2c(c1)CCC(c1ccc(C(C)(C)C)cc1)N2C(=N)N (configuration not stated)	80	IC50 [5]: 0.46 µM; inhibition in vivo at 10 mg/kg (Mus musculus [2]): 22%; IC50 [6]: 0.9 µM
	2.9	N/C1=N/c2ccc(cc2)OCCCCCOc2ccc(cc2)N1		
	3.28	CCOc1ccc(NC(=N)Nc2ccc(OCC)cc2)cc1		
3.34		CCC(C)c1ccc(N(C)C(=N)N(C)c2ccc(C(C)CC)cc2)cc1 (configuration not stated)	43	IC50 [5]: 1 µM; IC50 [6]: 2.5 µM
	38	N=C(N)N1Cc2ccccc2CCc2ccccc21		
	17.5	N=C(N)N1c2ccccc2CCC1c1ccccc1 (configuration not stated)		
4.41	1.8	CCC(C)c1ccc(N2C(N)=NCC2c2ccc(C(C)C)cc2)cc1 (configuration not stated)	2	IC50 [4]: 3.5 µM
	14.7	N=C1N(c2ccccc2)CCN1c1ccccc1		
		N=C(Nc1ccccc1)Nc1ccccc1		IC50 [5]: > 14 µM
		Nc1nnc(-c2cccc(Cl)c2Cl)c(N)n1 [LAMOTRIGINE]		inhibition in vivo at 10 mg/kg (Mus musculus [2]): 71%

SMILES	Ki (Glutamate NMDA receptor) [µM]	IC50 [3] [µM]	inhibition in vivo at 20 mg/kg (Mus musculus [1]) [%]	further results
c1ccc(NC2=NCCN2c2ccccc2)cc1		> 25		
NC1=NCC(c2ccccc2)N1c1ccccc1 (configuration not stated)		> 24		
N=C1N(c2ccccc2)CCCN1c1ccccc1		> 25		
CN(c1nc2ccccc2s1)C1CCN(C[C@H](O)COc2ccc(F)c(F)c2)CC1 [LUBELUZOLE]		0.26	66	
